Screening data deposited in PubChem BioAssay by Broad Institute.
HIV Env fusion – HIV envelope-mediated fusion inhibition; HeLa-JRFL Env/CEM21 cell fusion, luciferase; inhibition, % at 12.3 µM; 360,000 tested, 1.1% active;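 active means mean replicate inhibition score of at least 50 and every replicate individually at or above 50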;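 further: 0% = plate neutral controls and 100% = maraviroc near 300 nM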
Cneo AK release – causes C. neoformans cell lysis | AID 651654 | lysis activity, % at 15 µM | 360,000 tested, 0.2% active | adenylate kinase release luminescence, 4 h; normalised: neutral wells 0, clomiphene wells 100;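 active means mean lysis activity across replicates of at least 80%, whatever share of replicates individually reach that level; inactive means mean lysis activity below 80%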
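Assay system: Cryptococcus neoformans yeast cells / Dosing: single-point compound dose / Timing: 4 h at 37 °C static, read 1 h later / Measured by: luminescence of released adenylate kinase using an AK detection reagent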
dFosB activator – mouse delta FosB homodimer activation | purified delta FosB, TAMRA-CDK5 oligo fluorescence polarization; percent of positive-control signal above neutral wells | activation, % at 25 µM | 340,000 tested, 0.99% active | P13346;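 active means mean activation above about 17%, with every replicate also reaching it, limit read from the data, passing the limit was not always enough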
Rtt109 HAT inh – C. albicans Rtt109 histone acetyltransferase inhibition | 330,000 tested, 0.16% active | purified Rtt109/Vps75, ThioGlo CoA-SH fluorescence, 4 h | inhibition, % at 34.9 µM;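 active means inhibition of at least 50% in every replicate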
Target sequence (Q5AAJ8 whole entry, looked up): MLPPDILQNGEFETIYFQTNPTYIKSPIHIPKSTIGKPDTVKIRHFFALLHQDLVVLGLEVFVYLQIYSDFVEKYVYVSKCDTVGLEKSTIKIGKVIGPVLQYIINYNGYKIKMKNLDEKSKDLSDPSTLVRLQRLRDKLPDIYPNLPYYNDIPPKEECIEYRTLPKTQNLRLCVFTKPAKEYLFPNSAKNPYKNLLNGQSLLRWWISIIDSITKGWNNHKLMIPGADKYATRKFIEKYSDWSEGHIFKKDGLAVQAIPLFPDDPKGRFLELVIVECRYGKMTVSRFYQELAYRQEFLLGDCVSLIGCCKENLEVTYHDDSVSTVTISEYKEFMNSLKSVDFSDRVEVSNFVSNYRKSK
miR-122 sensor – miR-122 inhibition in Huh7 cells | AID 602342 | activation (reporter increase), % at 12.5 µM | Huh7 miR-122 Renilla luciferase sensor, 48 h; neutral wells = 0, positive control = 100 | 340,000 tested, 0.3% active;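 active means mean replicate activation score at least 90 and every replicate individually at or above 90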;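 further: higher luciferase means less miR-122 activity so hits act as miR-122 inhibitors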
INS-1E GSIS act – primary screen for activators of insulin secretion dependent on glucose, INS-1E cells, GLuc reporter luminescence. INS-1E GLuc reporter insulin secretion, 2-3 h. activation, % at 16.6 µM. 370,000 tested, 0.61% active. AID 743287;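 active means lowest replicate activation of at least 40%, so every replicate reaches that level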;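 further: 0% = median of neutral control wells and 100% = median of IBMX positive control wells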
The depositor's hits bear a star; . = not tested or not shown; [ ] = dose if it differs, or a comment. Most compounds without a hit are left out; they make up all but 2.4% or so of the library.

SMILES	HIV Env fusion	Cneo AK release	dFosB activator	Rtt109 HAT inh	miR-122 sensor	INS-1E GSIS act
CCCN1C(=O)/C(=C\C=C2\N(CC)c3ccccc3C2(C)C)SC1=S	11	1	-99	5	.	12
CCCCNS(=O)(=O)c1ccc2nc(-c3cccnc3)cc(C(=O)NC(C)C)c2c1	4	-2	-2	-12	69	2
C[C@@H](Oc1ccccc1)c1nnn(Cc2ccccc2)c1-c1c([C@@H](C)Oc2ccccc2)nnn1Cc1ccccc1	73*	.	.	.	.	.
COc1cc(C2Nc3cccc4cccc(c34)N2)cc(OC)c1O	.	.	41*	-4	.	-5
COc1ccc(C)cc1NC(=O)CCNS(=O)(=O)c1ccc2c(c1)CC(C)N2C(C)=O (stereo not given)	79*	6	2	-5	6	-1
CN1C/C(=C/c2ccncc2)C(=O)/C(=C/c2ccncc2)C1	-22	-4	3	0	0	10
COc1ccc2nc3cc(Cl)ccc3c(Nc3ccc(O)c(CN4CCN(C)CC4)c3)c2c1	-30	.	124*	-3	-3	-15
O=C(NCCc1ccccc1)[C@H]1N[C@H]2c3ccc(-c4ccccc4)c(=O)n3C[C@H]2[C@@H]1CO	.	0	.	.	-3[16.7 µM]	11
COc1ccc(-c2cnc3c(c2)C(=O)N([C@H](C)CO)C[C@H](C)[C@H](CN(C)Cc2ccc(F)cc2)O3)cc1	-13[16.7 µM]	98*	.	.	37[16.7 µM]	.
C[C@@H]1CN([C@H](C)CO)C(=O)c2cc(NC(=O)NC3CCCCC3)ccc2O[C@@H](C)CCCCO[C@H]1CN(C)Cc1ccccc1	-14[16.7 µM]	1	.	.	-7[16.7 µM]	-16
CC(=O)Nc1cccc2c1O[C@@H](CN(C)C)[C@@H](C)CN(C)C2=O	.	.	.	.	.	21
CCCCCOC(=O)c1[nH]c2c(c1C)C(=O)CC(c1ccco1)C2 (stereo not given)	.	-1	-6	5	121*	.
C[C@H](CO)N1C[C@H](C)[C@H](CN(C)CC2CC2)Oc2cc(/C=C/c3ccccc3)ccc2S1(=O)=O	21[16.7 µM]	-3	.	.	-11[16.7 µM]	0
Cc1ccc(S(=O)(=O)NCCC(C)C)cc1[N+](=O)[O-]	13	.	-1	3	232*	-10
O=C(C1=C[C@@H](c2ccc3c(c2)Cc2ccccc2-3)C[C@@H](OCCCCO)O1)N1CCCCC1	-9[16.7 µM]	7	.	.	.	.
CC(C)NC(=O)Nc1ccc2c(c1)CC(=O)N(C)C[C@H](C)[C@@H](CN(C)C)O2	.	.	.	.	.	10
O=C(CCc1ccc(S(=O)(=O)NCCc2ccccc2)cc1)NCc1ccc2c(c1)OCO2	-23	5	-10	4	196*	.
COc1ccc(NC(=O)/C(Cl)=C(/Cl)S(=O)Cc2ccc(Cl)cc2)cn1 (stereo not given)	4	.	-6	2	-30	46*
CCOC(=O)c1sc2nc(C)nc(SCC(=O)N(C)C3CCS(=O)(=O)C3)c2c1C (stereo not given)	-9	.	-13	50*	.	7
CN1C(=O)c2cc(NC(=O)NCc3ccccc3)ccc2OC[C@@H]2O[C@@H](CC(=O)NCC3CCCCC3)CC[C@@H]21	.	-1	.	.	120*[16.7 µM]	-4
Cc1cc(C)cc(NC(=O)CCn2c(=S)[nH]c3ccccc3c2=O)c1	-1	1	30*	14	7	6
O=C(/C=C/c1ccc(Br)cc1)c1ccc(NC2=NCCCS2)cc1	-36	.	20*	.	.	0
O=C(CCCSc1nc2ccccc2[nH]1)NC1CCCCC1	-9	.	-8	56*	.	-5
COc1ccc(CC(N)c2csc(NC(=O)Nc3ccccc3C(C)C)n2)cc1 (stereo not given)	12	2	.	.	-16	-30
O=C(OC1CCOC1=O)c1cc(-c2ccc(Cl)cc2)nc2ccccc12 (stereo not given)	17	10	-19	0	.	56*
SMILES	HIV Env fusion	Cneo AK release	dFosB activator	Rtt109 HAT inh	miR-122 sensor	INS-1E GSIS act
COC(=O)C[C@@H]1CC[C@H]2[C@H](COc3ccc(NS(=O)(=O)c4ccccc4F)cc3C(=O)N2C)O1	-9[16.7 µM]	1	.	.	29[16.7 µM]	-5
O=C(c1ccccc1F)N1CCCC(N2CCN(Cc3ccc4c(c3)OCO4)CC2)C1 (stereo not given)	-5	4	.	.	-1	47*
COc1cccc(S(=O)(=O)N(C)C[C@H]2Oc3cc(C4=CCCC4)ccc3S(=O)(=O)N([C@@H](C)CO)C[C@H]2C)c1	110*[16.7 µM]	1	.	.	30[16.7 µM]	9
CCOC(=O)c1sc(NC(C)=O)nc1-c1ccccc1	.	0	-13	-8	-3	43*
C[C@@H]1CCCCO[C@H](CN(C)S(=O)(=O)c2ccccc2)[C@H](C)CN([C@@H](C)CO)C(=O)c2cc(NC(=O)Nc3ccc(C(F)(F)F)cc3)ccc2O1	7[16.7 µM]	5	.	.	1[16.7 µM]	-3
C[C@@H]1CN([C@H](C)CO)S(=O)(=O)c2ccc(C#CC(C)(C)O)cc2O[C@H]1CN(C)C(=O)CN(C)C	-2[16.7 µM]	3	.	.	-6[16.7 µM]	28
CCCCCCn1c2c(c(=N)c3c1CCC3)CCC2	81*	.	-6	1	-17	-29
Cc1ccc(-n2nnnc2-c2cnc3ccc(Cl)cc3c2-c2ccccc2)cc1	-37	6	-7	9	3	.
Nc1nnnn1CC(=O)N/N=C/c1cc([N+](=O)[O-])ccc1Cl	-38	.	2	0	.	-1
Cc1cc(C)nc(Nc2n[nH]c(COc3ccc4ccccc4c3)n2)n1	-1	3	-10	-9	0	62*
O=C(CSc1ccc(-c2ccco2)nn1)NC1CCCC1	-8	.	-5	0	.	40*
NC(=O)[C@@H]1[C@H]2C(=O)O[C@H](c3ccccc3)[C@H](c3ccccc3)N2[C@H](c2ccc(O)cc2)[C@@]12C(=O)Nc1ccc(C#CC3(O)CCCCCC3)cc12	-19[16.7 µM]	38	.	.	.	.
C/C(=N/NS(=O)(=O)c1ccc(CC(C)C)cc1)c1ccncc1	65*	0	-5	-4	4	-23
COCc1[nH]nc2c1C(c1ccc(F)cc1)N(Cc1ccccc1)C2=O (stereo not given)	77*	.	.	.	.	16
CNC[C@H]1Oc2ccc(NC(=O)NC(C)C)cc2CC(=O)N(C)C[C@@H]1C	.	.	.	.	.	5
CC=Cc1ccc2n(c1=O)C[C@@H]1[C@@H](CO)[C@H](C(=O)N3CCc4ccccc4C3)N(C(=O)COC)[C@H]21 (mixture of isomers)	.	.	.	.	.	-1
C[C@H](CO)N1C[C@H](C)[C@@H](CN(C)Cc2cncnc2)Oc2ncc(-c3ccc(F)cc3)cc2C1=O	-6[16.7 µM]	1	.	.	5[16.7 µM]	11
CCNC(=S)N1CCC(NC(=O)C2CCCCC2)CC1	-43	2	1	2	-1	.
